ChEMBL document CHEMBL5223148, “Design, synthesis, and bioactivity evaluation of novel 1-(4-(benzylsulfonyl)-2-nitrophenyl) derivatives as potential anti-inflammatory agents against LPS-induced acute lung injury” (Bioorg Med Chem Lett, 2023)
pIC50: −log10 of the molar value. Active and inactive are the calls of the source. No cut-off for these calls is given here.

Assays:
Mus musculus [1] = assay: Antiinflammatory activity in C57BL/6J mouse model of LPS-induced acute lung injury assessed as reduction in neutrophil count in BALF at 20 mg/kg, po administered 30 mins prior to LPS treatment and measured after 6 hrs by Wright and Giemsa staining based analysis; assay type: functional, organism-based; conditions: time 6.5 hrs
Method in brief: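 Oral dosing 30 min before intratracheal LPS at 5 mg/kg, with a saline sham group. BALF collected at 6 h and neutrophils counted by Wright-Giemsa staining, given relative to control. Mean ± SEM, n = 8.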

Mus musculus [2] = assay: Antiinflammatory activity in C57BL/6J mouse model of LPS-induced acute lung injury assessed as reduction in p-p65 level at 20 mg/kg, po administered 30 mins prior to LPS treatment and measured after 6 hrs by immunohistochemical analysis; assay type: functional, organism-based; conditions: time 6.5 hrs
Method in brief: (§1)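 Oral pretreatment 30 min before intratracheal LPS at 5 mg/kg, with a saline sham group. Lungs taken at 6 h. Sections immunostained for F4/80 (macrophage marker) or for p-p65, counterstained with hematoxylin. Percentage of positive cells assessed.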

Mus musculus [3] = assay: Antiinflammatory activity in C57BL/6J mouse model of LPS-induced acute lung injury assessed as reduction in […] infiltration at 20 mg/kg, po administered 30 mins prior to LPS treatment and measured after 6 hrs by F4/80 antibody staining based assay; assay type: functional, organism-based; conditions: time 6.5 hrs; method in brief: as §1
J774.A1 [4] = assay: Antiinflammatory activity in mouse J774.A1 cells assessed as decrease in LPS-induced IL-6 secretion at 20 uM preincubated for 30 mins followed by LPS stimulation and measured after 24 hrs by ELISA; assay type: functional; parameters: scale not given: the % may be the effect or the level left; conditions: time 24.5 hrs
Method in brief: (§2)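 J774A.1 macrophages pretreated 30 min with 20 μM compound, DMSO as negative control. Cells then stimulated with LPS at 0.5 μg/mL for 24 h. IL-6 and TNF-α in the culture medium measured by ELISA.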

J774.A1 [5] = assay: Antiinflammatory activity in mouse J774.A1 cells assessed as decrease in LPS-induced TNF-alpha secretion at 20 uM preincubated for 30 mins followed by LPS stimulation and measured after 24 hrs by ELISA; assay type: functional; conditions: time 24.5 hrs; method in brief: as §2
J774.A1 [6] = assay: Antiinflammatory activity in mouse J774.A1 cells assessed as decrease in LPS-induced TNF-alpha secretion preincubated for 30 mins followed by LPS stimulation and measured after 24 hrs by ELISA; assay type: functional, cell-based; conditions: for Activity: time 24.5 hrs
Method in brief: (§3)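 J774A.1 cells pretreated 30 min across a concentration range, then challenged with LPS at 0.5 μg/mL for 24 h. Secreted IL-6 or TNF-α measured in the medium by ELISA, and IC50 taken from dose–response. Mean ± SEM of 3 independent experiments.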

J774.A1 [7] = assay: Antiinflammatory activity in mouse J774.A1 cells assessed as decrease in LPS-induced IL-6 secretion preincubated for 30 mins followed by LPS stimulation and measured after 24 hrs by ELISA; assay type: functional, cell-based; conditions: for Activity: time 24.5 hrs; method in brief: as §3
Mus musculus [8] = assay: Antiinflammatory activity in C57BL/6J mouse model of LPS-induced acute lung injury assessed as reduction in TNF-alpha production in serum at 20 mg/kg, po administered 30 mins prior to LPS treatment and measured after 6 hrs; assay type: functional, organism-based; conditions: time 6.5 hrs
Method in brief: (§4)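 Mice dosed orally 30 min before intratracheal LPS at 5 mg/kg; sham mice received a similar volume of saline. Animals sacrificed 6 h after LPS, and blood and BALF collected. TNF-α and IL-6 measured in serum and in BALF. Mean ± SEM, n = 8, compared with the LPS-only group.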

Mus musculus [9] = assay: Antiinflammatory activity in C57BL/6J mouse model of LPS-induced acute lung injury assessed as reduction in inflammatory infiltration at 20 mg/kg, po administered 30 mins prior to LPS treatment and measured after 6 hrs by H and E staining based assay; assay type: functional, organism-based; conditions: time 6.5 hrs
Method in brief: (§5)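 Oral pretreatment 30 min before intratracheal LPS at 5 mg/kg, with a saline sham group. Lungs harvested 6 h later. H&E-stained sections scored for alveolar septal thickness, pulmonary congestion, inflammatory infiltration and tissue destruction.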

Mus musculus [10] = assay: Antiinflammatory activity in C57BL/6J mouse model of LPS-induced acute lung injury assessed as reduction in TNF-alpha production in BALF at 20 mg/kg, po administered 30 mins prior to LPS treatment and measured after 6 hrs; assay type: functional, organism-based; conditions: time 6.5 hrs; method in brief: as §4
Mus musculus [11] = assay: Antiinflammatory activity in C57BL/6J mouse model of LPS-induced acute lung injury assessed as reduction in IL-6 production in BALF at 20 mg/kg, po administered 30 mins prior to LPS treatment and measured after 6 hrs; assay type: functional, organism-based; conditions: time 6.5 hrs; method in brief: as §4
Mus musculus [12] = assay: Antiinflammatory activity in C57BL/6J mouse model of LPS-induced acute lung injury assessed as reduction in IL-6 production in serum at 20 mg/kg, po administered 30 mins prior to LPS treatment and measured after 6 hrs; assay type: functional, organism-based; conditions: time 6.5 hrs; method in brief: as §4
Mus musculus [13] = assay: Antiinflammatory activity in C57BL/6J mouse model of LPS-induced acute lung injury assessed as reduction in tissue destruction at 20 mg/kg, po administered 30 mins prior to LPS treatment and measured after 6 hrs by H and E staining based assay; assay type: functional, organism-based; conditions: time 6.5 hrs; method in brief: as §5
Mus musculus [14] = assay: Antiinflammatory activity in C57BL/6J mouse model of LPS-induced acute lung injury assessed as reduction in pulmonary congestion at 20 mg/kg, po administered 30 mins prior to LPS treatment and measured after 6 hrs by H and E staining based assay; assay type: functional, organism-based; conditions: time 6.5 hrs; method in brief: as §5
Mus musculus [15] = assay: Antiinflammatory activity in C57BL/6J mouse model of LPS-induced acute lung injury assessed as reduction in alveolar septa thickness at 20 mg/kg, po administered 30 mins prior to LPS treatment and measured after 6 hrs by H and E staining based assay; assay type: functional, organism-based; conditions: time 6.5 hrs; method in brief: as §5

Row | Structure (SMILES) | Activity (J774.A1 [4]) | Activity (J774.A1 [5]) | other results
1 | C[C@@H]1C[C@H]2[C@@H]3CCC4=CC(=O)C=C[C@]4(C)[C@@]3(F)[C@@H](O)C[C@]2(C)[C@@]1(O)C(=O)CO | – | – | Activity (Mus musculus [1]): Active; Activity (Mus musculus [2]): Active; Activity (Mus musculus [3]): Active
2 | COCCN1CCN(c2ccc(S(=O)(=O)Cc3cccc(F)c3)cc2[N+](=O)[O-])CC1 | 0.29% | inactive | –
3 | O=[N+]([O-])c1cccc(CN2CCN(c3ccc(S(=O)(=O)Cc4cccc(F)c4)cc3[N+](=O)[O-])CC2)c1 | 59.44% | 22.51% | –
4 | COc1cccc(CS(=O)(=O)c2ccc(N3CCN(c4ccc([N+](=O)[O-])cc4)CC3)c([N+](=O)[O-])c2)c1 | 66.21% | inactive | –
5 | O=[N+]([O-])c1cc(S(=O)(=O)Cc2ccccc2)ccc1N1CCN(CCO)CC1 | 56.59% | 29.04% | –
6 | CC(=O)N1CCN(c2ccc(S(=O)(=O)Cc3cccc(F)c3)cc2[N+](=O)[O-])CC1 | 62.38% | 36.28% | pIC50 (J774.A1 [6]): 4.54; Activity (J774.A1 [6]): Active; pIC50 (J774.A1 [7]): 4.83; Activity (J774.A1 [7]): Dose-Dependent Effect
7 | O=[N+]([O-])c1ccc(N2CCN(c3ccc(S(=O)(=O)Cc4ccccc4)cc3[N+](=O)[O-])CC2)cc1 | 51.52% | inactive | –
8 | O=[N+]([O-])c1cc(S(=O)(=O)Cc2ccc(F)cc2)ccc1N1CCN(CCO)CC1 | 54.2% | 29.96% | –
9 | CC(=O)N1CCN(c2ccc(S(=O)(=O)Cc3ccc(F)cc3)cc2[N+](=O)[O-])CC1 | 33.81% | 10.99% | –
10 | CN(C)c1ccc(S(=O)(=O)Cc2cccc(F)c2)cc1[N+](=O)[O-] | inactive | inactive | –
11 | COc1cccc(CS(=O)(=O)c2ccc(N3CCN(Cc4cccc([N+](=O)[O-])c4)CC3)c([N+](=O)[O-])c2)c1 | 41.95% | inactive | –
12 | CN(C)c1ccc(S(=O)(=O)Cc2ccc(F)cc2)cc1[N+](=O)[O-] | inactive | inactive | –
13 | O=[N+]([O-])c1cccc(CN2CCN(c3ccc(S(=O)(=O)Cc4ccc(F)cc4)cc3[N+](=O)[O-])CC2)c1 | 59.52% | 27.46% | –
14 | O=[N+]([O-])c1ccc(CN2CCN(c3ccc(S(=O)(=O)Cc4ccc(F)cc4)cc3[N+](=O)[O-])CC2)cc1 | 71.54% | 26.45% | Activity (J774.A1 [6]): inactive; Activity (J774.A1 [7]): inactive
15 | CCN1CCN(c2ccc(S(=O)(=O)Cc3ccc(F)cc3)cc2[N+](=O)[O-])CC1 | 31.39% | inactive | –
16 | COc1cccc(CS(=O)(=O)c2ccc(N3CCNCC3)c([N+](=O)[O-])c2)c1 | 18.18% | inactive | –
17 | CN(C)c1ccc(S(=O)(=O)Cc2ccccc2)cc1[N+](=O)[O-] | inactive | inactive | –
18 | CCN1CCN(c2ccc(S(=O)(=O)Cc3ccccc3)cc2[N+](=O)[O-])CC1 | 21.24% | inactive | –
19 | CCN1CCN(c2ccc(S(=O)(=O)Cc3ccc(C)cc3)cc2[N+](=O)[O-])CC1 | 52.95% | inactive | –

Row | Structure (SMILES) | Activity (J774.A1 [4]) | Activity (J774.A1 [5]) | other results
20 | COCCN1CCN(c2ccc(S(=O)(=O)Cc3cccc(OC)c3)cc2[N+](=O)[O-])CC1 | inactive | inactive | –
21 | COc1cccc(CS(=O)(=O)c2ccc(N3CCN(CCO)CC3)c([N+](=O)[O-])c2)c1 | 15.23% | inactive | –
22 | CN(C)CCS(=O)(=O)Cc1ccc(Br)cc1 | 79.61% | inactive | –
23 | O=[N+]([O-])c1cccc(CN2CCN(c3ccc(S(=O)(=O)Cc4ccccc4)cc3[N+](=O)[O-])CC2)c1 | 57.27% | inactive | –
24 | CCN1CCN(c2ccc(S(=O)(=O)Cc3cccc(F)c3)cc2[N+](=O)[O-])CC1 | 58.89% | 24.43% | –
25 | COc1cccc(CS(=O)(=O)c2ccc(N3CCN(C(C)=O)CC3)c([N+](=O)[O-])c2)c1 | 5.7% | inactive | –
26 | O=[N+]([O-])c1ccc(N2CCN(c3ccc(S(=O)(=O)Cc4cccc(F)c4)cc3[N+](=O)[O-])CC2)cc1 | 68.87% | 12.18% | pIC50 (J774.A1 [6]): 4.63; Activity (J774.A1 [6]): Active; pIC50 (J774.A1 [7]): 5.22; Activity (J774.A1 [7]): Dose-Dependent Effect
27 | COCCN1CCN(c2ccc(S(=O)(=O)Cc3ccccc3)cc2[N+](=O)[O-])CC1 | inactive | inactive | –
28 | O=[N+]([O-])c1cc(S(=O)(=O)Cc2cccc(F)c2)ccc1N1CCN(CCO)CC1 | 4.55% | inactive | –
29 | COCCN1CCN(c2ccc(S(=O)(=O)Cc3ccc(C)cc3)cc2[N+](=O)[O-])CC1 | 2.98% | inactive | –
30 | CC(=O)N1CCN(c2ccc(S(=O)(=O)Cc3ccc(C)cc3)cc2[N+](=O)[O-])CC1 | 16.83% | inactive | –
31 | COCCN1CCN(c2ccc(S(=O)(=O)Cc3ccc(F)cc3)cc2[N+](=O)[O-])CC1 | 12.89% | inactive | –
32 | CN1CCN(c2ccc(S(=O)(=O)Cc3ccccc3)cc2[N+](=O)[O-])CC1 | 53.04% | 16.86% | –
33 | COc1cccc(CS(=O)(=O)c2ccc(N(C)C)c([N+](=O)[O-])c2)c1 | 8.62% | inactive | –
34 | CCN1CCN(c2ccc(S(=O)(=O)Cc3cccc(OC)c3)cc2[N+](=O)[O-])CC1 | 63.29% | 33.13% | Activity (Mus musculus [8]): Active; pIC50 (J774.A1 [6]): 4.71; Activity (J774.A1 [6]): Active; Activity (Mus musculus [9]): Active; Activity (Mus musculus [1]): Active; Activity (Mus musculus [10]): Active; pIC50 (J774.A1 [7]): 5.25; Activity (J774.A1 [7]): Dose-Dependent Effect; Activity (Mus musculus [11]): Active; Activity (Mus musculus [2]): Active; Activity (Mus musculus [12]): Active; Activity (Mus musculus [13]): Active; Activity (Mus musculus [14]): Active; Activity (Mus musculus [3]): Active; Activity (Mus musculus [15]): Active
35 | Cc1ccc(CS(=O)(=O)c2ccc(N3CCN(CCO)CC3)c([N+](=O)[O-])c2)cc1 | inactive | inactive | –
36 | O=[N+]([O-])c1ccc(N2CCN(c3ccc(S(=O)(=O)Cc4ccc(F)cc4)cc3[N+](=O)[O-])CC2)cc1 | 62.47% | 18.6% | –
37 | Cc1ccc(CS(=O)(=O)c2ccc(N3CCN(c4ccc([N+](=O)[O-])cc4)CC3)c([N+](=O)[O-])c2)cc1 | inactive | inactive | –
38 | CC(=O)N1CCN(c2ccc(S(=O)(=O)Cc3ccccc3)cc2[N+](=O)[O-])CC1 | 40.41% | 19.12% | –
